pIC50: −log10 of the molar value. Several values for one entry are separate records, joined by “and”; a condition that tells them apart may be missing. Equal values may be shown once.
Experiments:
[1] = biological target: T1, Receptor tyrosine-protein kinase erbB-2 (Homo sapiens, UniProt P04626); assay: Inhibition of heregulin-stimulated autophosphorylation of ERBB2 receptor kinase in MDA-MB-453 cells.; assay type: cell-based
Procedure, shortened: (§1)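 MDA-MB-453 cells in αMEM/F12 with 10% FBS were grown to 90% confluency and held serum-free for 18 h. Cells were treated 1 h with varied inhibitor concentrations, then stimulated 5 min with heregulin (10 ng/mL) and lysed in boiling Laemmli buffer. Read-out was SDS-PAGE and antiphosphotyrosine Western blot with [125I]protein A detection and laser densitometry. IC50 is the average of two experiments.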

[2] = biological target: T2, Epidermal growth factor receptor (Homo sapiens, UniProt P00533)
[3] = tested on: A-431; assay: In vivo activity against A431 xenograft in nude mice, ratio of treated/control median tumor mass at 212 mg/kg peroral dose; assay type: functional; details: dose 12 mg/kg; route intraperitoneal; in the assay text read “12 mg/kg intraperitoneal dose” for “212 mg/kg peroral dose”
Procedure, shortened: (§2)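 Nude (NCr nu/nu) mice of 18–22 g were randomized and implanted sc in the right axilla with serially passaged A431 or H125 tumor fragments on day 0. Dosing by average cage weight (6 mice/group) ip or po began at 100–150 mg tumor mass. The ip vehicle was 6% dimethylacetamide/94% 50 mM sodium lactate pH 4.0 suspension; later suspensions used 0.5% methylcellulose. T/C = median treated/control tumor mass ×100% on the last therapy day. T−C = days for tumors to reach 750 mg.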

[4] = tested on: NCI-H125; assay: In vivo activity against H125 xenograft in nude mice, ratio of treated/control median tumor mass at 200 mg/kg peroral dose; assay type: functional; details: route oral; procedure, shortened: as §2
[5] = tested on: NCI-H125; assay: In vivo activity against H125 xenograft in nude mice, ratio of treated/control median tumor mass at 9.6 mg/kg peroral dose; assay type: functional; details: route intraperitoneal, in the assay text read “intraperitoneal” for “peroral”
[6] = tested on: A-431; assay: Difference in days for treated (T) and control (C) A431 cell tumors to reach 750 mg at 12 mg/kg ip dose; assay type: functional; details: route intraperitoneal; procedure, shortened: as §2
[7] = tested on: Mus musculus; assay: Difference in days for treated (T) and control (C) tumors to reach 750 mg at 200 mg/kg ip dose; assay type: functional; details: route intraperitoneal; procedure, shortened: as §2
[8] = tested on: NCI-H125; assay: (§3) In vivo activity against H125 xenograft in nude mice, weight change at 200 mg/kg peroral dose; assay type: functional, organism-based; set-up: dose 200 mg/kg; procedure, shortened: as §2
[9] = tested on: A-431; assay: In vivo activity against A431 xenograft in nude mice, weight change at 12 mg/kg ip dose; assay type: functional; details: route intraperitoneal; procedure, shortened: as §2
[10] = tested on: NCI-H125; assay: In vivo activity against H125 xenograft in nude mice, weight change at 9.6 mg/kg ip dose; assay type: functional; details: route intraperitoneal
Procedure, shortened: (§4)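 NCr nu/nu mice (18–22 g, 6/dose group) implanted sc in the right axilla with serially passaged H125 NSCLC fragments on day 0. Dosing ip by average cage weight as a fine suspension in 6% dimethylacetamide/94% 50 mM sodium lactate pH 4.0, started at tumor mass 100–150 mg. Read-outs were body weight change and treated-minus-control days to reach 750 mg.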

[11] = tested on: NCI-H125; assay: Difference in days for treated (T) and control (C) H125 cell tumors to reach 750 mg at 9.6 mg/kg ip dose; assay type: functional; details: route intraperitoneal; procedure, shortened: as §4
[12] = biological target: T2, Epidermal growth factor receptor; remark: listed apart in the source
[13] = tested on: A-431; assay: In vivo activity against A431 xenograft in nude mice, ratio of treated/control median tumor mass at 200 mg/kg peroral dose; assay type: functional; details: route oral; procedure, shortened: as §2
[14] = tested on: A-431; assay: (§5) In vivo activity against A431 xenograft in nude mice, weight change at 200 mg/kg peroral dose; assay type: functional; details: route oral; procedure, shortened: as §2
[15] = tested on: NCI-H125; assay: as §3; assay type: functional; details: route oral; procedure, shortened: as §2
[16] = tested on: A-431; assay: In vivo activity against A431 xenograft in nude mice, ratio of treated/control median tumor mass at 150 mg/kg peroral dose; assay type: functional; details: route oral; procedure, shortened: as §2
[17] = tested on: A-431; assay: In vivo activity against A431 xenograft in nude mice, ratio of treated/control median tumor mass at 47 mg/kg ip dose; assay type: functional; details: route intraperitoneal; procedure, shortened: as §2
[18] = tested on: NCI-H125; assay: In vivo activity against H125 xenograft in nude mice, ratio of treated/control median tumor mass at 50 mg/kg ip dose; assay type: functional; details: route intraperitoneal; procedure, shortened: as §2
[19] = tested on: NCI-H125; assay: In vivo activity against H125 xenograft in nude mice, ratio of treated/control median tumor mass at 50 mg/kg peroral dose; assay type: functional; details: route oral; procedure, shortened: as §2
[20] = tested on: A-431; assay: Difference in days for treated (T) and control (C) A431 cell tumors to reach 750 mg at 47 mg/kg ip dose; assay type: functional; details: route intraperitoneal; procedure, shortened: as §2
[21] = tested on: NCI-H125; assay: In vivo activity against H125 xenograft in nude mice, weight change at 50 mg/kg ip dose; assay type: functional; details: route intraperitoneal; procedure, shortened: as §2
[22] = tested on: A-431; assay: In vivo activity against A431 xenograft in nude mice, weight change at 1150 mg/kg peroral dose; assay type: functional; details: dose 150 mg/kg; route oral; in the assay text read “150 mg/kg” for “1150 mg/kg”; procedure, shortened: as §2
[23] = tested on: A-431; assay: In vivo activity against A431 xenograft in nude mice, weight change at 47 mg/kg ip dose; assay type: functional; details: route intraperitoneal; procedure, shortened: as §2
[24] = biological target: T1, Receptor tyrosine-protein kinase erbB-2; assay: Inhibition of heregulin-stimulated autophosphorylation of erbB2 in MDA-MB-453 cells.; assay type: cell-based; procedure, shortened: as §1
[25] = tested on: A-431; assay: In vivo activity against A431 xenograft in nude mice, ratio of treated/control median tumor mass at 40 mg/kg peroral dose; assay type: functional; details: route oral; procedure, shortened: as §2
[26] = tested on: Mus musculus; assay: Difference in days for treated (T) and control (C) tumors to reach 750 mg at 200 mg/kg peroral dose; assay type: functional; details: route oral; procedure, shortened: as §2
[27] = tested on: A-431; assay: Difference in days for treated (T) and control (C) A431 cell tumors to reach 750 mg at 40 mg/kg peroral dose; assay type: functional; details: route oral; procedure, shortened: as §2
[28] = tested on: A-431; assay: In vivo activity against A431 xenograft in nude mice, weight change at 40 mg/kg peroral dose; assay type: functional; details: route oral; procedure, shortened: as §2
[29] = tested on: A-431; assay: as §5; assay type: functional, organism-based; set-up: dose 200 mg/kg; procedure, shortened: as §2
[30] = tested on: A-431; assay: Difference in days for treated (T) and control (C) A431 cell tumors to reach 750 mg at 75 mg/kg ip dose; assay type: functional; details: route intraperitoneal; procedure, shortened: as §2
[31] = tested on: NCI-H125; assay: Difference in days for treated (T) and control (C) tumors to reach 750 mg at 250 mg/kg peroral dose; assay type: functional; details: route oral; procedure, shortened: as §2
[32] = tested on: NCI-H125; assay: In vivo activity against H125 xenograft in nude mice, ratio of treated/control median tumor mass at 250 mg/kg peroral dose; assay type: functional; details: route oral; procedure, shortened: as §2
[33] = tested on: A-431; assay: Difference in days for treated (T) and control (C) A431 cell tumors to reach 750 mg at 260 mg/kg peroral dose; assay type: functional; details: route oral; procedure, shortened: as §2
[34] = tested on: NCI-H125; assay: Difference in days for treated (T) and control (C) H125 cell tumors to reach 750 mg at 50 mg/kg ip dose; assay type: functional; details: route intraperitoneal; procedure, shortened: as §2
[35] = tested on: NCI-H125; assay: In vivo activity against H125 xenograft in nude mice, weight change at 250 mg/kg peroral dose; assay type: functional; details: route oral; procedure, shortened: as §2
[36] = tested on: Mus musculus; assay: In vivo activity against tumor xenograft in nude mice, weight change at 75 mg/kg ip dose; assay type: functional; details: route intraperitoneal; procedure, shortened: as §2
[37] = tested on: A-431; assay: In vivo activity against A431 cell tumor xenograft in nude mice at 75 ip mg/kg dose; assay type: functional; procedure, shortened: as §2
[38] = tested on: A-431; assay: In vivo activity against A431 xenograft in nude mice, weight change at 260 mg/kg peroral dose; details: route oral
[39] = tested on: A-431; assay: In vivo activity against A431 xenograft in nude mice, ratio of treated/control median tumor mass at 260 mg/kg peroral dose; details: route oral

T1 sequence (P04626 whole entry): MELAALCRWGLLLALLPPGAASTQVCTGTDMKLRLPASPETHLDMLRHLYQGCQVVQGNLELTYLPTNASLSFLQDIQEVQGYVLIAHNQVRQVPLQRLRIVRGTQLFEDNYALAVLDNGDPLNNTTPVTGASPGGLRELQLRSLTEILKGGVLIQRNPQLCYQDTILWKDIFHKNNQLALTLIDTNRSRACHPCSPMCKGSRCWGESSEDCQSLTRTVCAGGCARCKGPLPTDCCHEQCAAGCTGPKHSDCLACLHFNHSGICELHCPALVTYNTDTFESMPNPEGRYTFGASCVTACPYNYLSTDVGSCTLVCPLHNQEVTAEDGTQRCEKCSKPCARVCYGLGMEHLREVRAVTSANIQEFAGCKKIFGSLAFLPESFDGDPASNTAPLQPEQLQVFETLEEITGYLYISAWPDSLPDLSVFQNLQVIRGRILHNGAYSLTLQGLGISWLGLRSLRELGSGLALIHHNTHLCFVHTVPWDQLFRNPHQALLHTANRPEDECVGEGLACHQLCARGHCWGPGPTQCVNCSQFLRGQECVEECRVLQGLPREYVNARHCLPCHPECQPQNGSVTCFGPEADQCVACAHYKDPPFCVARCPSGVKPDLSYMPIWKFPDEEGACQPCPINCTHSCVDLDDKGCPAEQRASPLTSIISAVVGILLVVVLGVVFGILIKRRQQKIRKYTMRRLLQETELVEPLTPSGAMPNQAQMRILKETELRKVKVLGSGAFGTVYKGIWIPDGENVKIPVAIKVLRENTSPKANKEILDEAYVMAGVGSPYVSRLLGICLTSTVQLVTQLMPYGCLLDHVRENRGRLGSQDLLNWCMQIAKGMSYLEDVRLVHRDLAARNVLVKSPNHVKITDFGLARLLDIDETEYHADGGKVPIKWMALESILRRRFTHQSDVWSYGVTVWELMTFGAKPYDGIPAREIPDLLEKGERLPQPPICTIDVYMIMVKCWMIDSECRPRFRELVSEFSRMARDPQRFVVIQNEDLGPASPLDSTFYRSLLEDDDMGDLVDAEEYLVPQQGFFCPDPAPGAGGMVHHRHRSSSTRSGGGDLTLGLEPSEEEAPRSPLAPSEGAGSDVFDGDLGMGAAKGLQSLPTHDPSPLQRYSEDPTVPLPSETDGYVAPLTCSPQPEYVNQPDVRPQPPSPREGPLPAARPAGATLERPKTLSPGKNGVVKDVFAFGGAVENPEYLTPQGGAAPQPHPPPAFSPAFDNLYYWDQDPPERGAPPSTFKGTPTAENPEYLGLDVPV
T2 sequence (P00533 whole entry): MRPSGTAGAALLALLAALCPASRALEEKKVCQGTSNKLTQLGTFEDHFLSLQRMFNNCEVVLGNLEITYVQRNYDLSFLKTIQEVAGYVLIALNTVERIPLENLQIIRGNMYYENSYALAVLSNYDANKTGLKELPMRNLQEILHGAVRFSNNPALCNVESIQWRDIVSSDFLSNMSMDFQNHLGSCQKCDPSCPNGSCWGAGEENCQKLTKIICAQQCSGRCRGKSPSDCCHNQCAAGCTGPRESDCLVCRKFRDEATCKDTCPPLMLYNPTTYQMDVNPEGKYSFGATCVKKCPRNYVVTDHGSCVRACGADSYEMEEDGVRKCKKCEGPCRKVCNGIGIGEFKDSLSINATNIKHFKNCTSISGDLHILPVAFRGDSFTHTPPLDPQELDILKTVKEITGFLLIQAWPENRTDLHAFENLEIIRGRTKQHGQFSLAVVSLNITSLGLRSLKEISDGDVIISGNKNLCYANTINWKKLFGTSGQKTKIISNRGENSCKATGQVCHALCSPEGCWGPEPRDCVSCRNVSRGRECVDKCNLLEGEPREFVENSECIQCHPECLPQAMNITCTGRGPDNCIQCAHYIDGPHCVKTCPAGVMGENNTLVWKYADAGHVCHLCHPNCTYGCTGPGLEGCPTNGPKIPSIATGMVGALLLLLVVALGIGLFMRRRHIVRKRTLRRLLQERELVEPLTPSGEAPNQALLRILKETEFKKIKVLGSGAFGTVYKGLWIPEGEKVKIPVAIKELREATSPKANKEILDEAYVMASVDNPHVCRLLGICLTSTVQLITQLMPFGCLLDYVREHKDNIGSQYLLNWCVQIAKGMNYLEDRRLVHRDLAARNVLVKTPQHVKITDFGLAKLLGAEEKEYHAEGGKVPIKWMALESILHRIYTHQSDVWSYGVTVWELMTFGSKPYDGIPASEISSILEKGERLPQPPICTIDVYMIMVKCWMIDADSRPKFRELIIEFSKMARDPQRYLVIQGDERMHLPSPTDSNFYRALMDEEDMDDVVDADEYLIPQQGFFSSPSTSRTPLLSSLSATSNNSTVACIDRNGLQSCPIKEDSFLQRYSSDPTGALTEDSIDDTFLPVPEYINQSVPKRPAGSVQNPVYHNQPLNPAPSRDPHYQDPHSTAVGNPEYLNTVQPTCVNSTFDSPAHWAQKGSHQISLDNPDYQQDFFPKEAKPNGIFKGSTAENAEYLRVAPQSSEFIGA

Work on C=CC(=O)Nc1ccc2c(Nc3cccc(Br)c3)ncnc2c1 yielded a pIC50 [1] of 7.14 and a pIC50 [2] of 9.35.

In the case of C=CC(=O)Nc1cc2c(Nc3cccc(Br)c3)ncnc2cn1, the pIC50 [1] was 8.41, the T/C [3] was 17% and the T/C ([4]; 200 mg/kg) was 11% and 20%. For the same molecule, the T/C [5] was 26%, the T-C [6] was 12 days and the T-C [7] was 24.3 days and 16.5 days. The Weight change [8] was “Weight gain”, the Weight change [9] was -2.4 g and the Weight change [10] was -1.3 g. For the same molecule, the T-C [11] was 8.7 days.

Work on C=CC(=O)Nc1ccc2ncnc(Nc3ccc(F)c(Br)c3)c2c1 yielded a pIC50 [1] of 8.14, a pIC50 [12] of 8.57 and a pIC50 [2] of 9.16.

C=CC(=O)Nc1cc2c(Nc3ccc(F)c(Cl)c3)ncnc2cn1 was tested, and the pIC50 [1] was 8.52, the T/C [13] was 12% and the T/C [4] was 27%. The T-C [7] was 18.3 days and 12.7 days, the Weight change [14] was -0.3 g and the Weight change [15] was -1.8 g. The pIC50 [12] was 8.48 and the pIC50 [2] was 9.11.

Work on C=CC(=O)Nc1ccc2ncnc(N3CCc4ccc(Br)cc43)c2c1 yielded a pIC50 [12] of 8.00.

C=CC(=O)Nc1ccc2ncnc(Nc3ccc(Oc4ccccc4)cc3)c2c1 was tested, and the pIC50 [1] was 8.07.

For C=CC(=O)Nc1ccc2ncnc(Nc3ccc(F)c(Cl)c3)c2n1, the pIC50 [1] was 7.92.

For C=CC(=O)Nc1ccc2ncnc(Nc3ccc(F)c(Br)c3)c2n1, the pIC50 [1] was 7.59, the pIC50 [12] was 7.74 and the pIC50 [2] was 8.92.

In the case of C=CC(=O)Nc1ccc2ncnc(Nc3cccc(Br)c3)c2c1, the pIC50 [1] was 8.24, the T/C [16] was 2% and the T/C [17] was 2%. The T/C [18] was 15%, the T/C [19] was 8% and the T-C [20] was 29 days and 15.7 days. It also gave a Weight change [21] of -1.5 g, a Weight change [22] of -1.7 g and a Weight change [23] of -1 g.

C=CC(=O)Nc1cc2c(Nc3cccc(C)c3)ncnc2cn1 was tested, and the pIC50 [24] was 8.06.

For C=CC(=O)Nc1ccc2ncnc(Nc3ccc(F)c(Cl)c3)c2c1, the pIC50 [1] was 8.37, the T/C [25] was 11% and the T/C [4] was 16%. The T-C [26] was 27.4 days, the T-C [27] was 20.8 days and the Weight change [28] was 0 g. For the same molecule, the Weight change [15] was -0.3 g, the pIC50 [12] was 8.51 and the pIC50 [2] was 9.12.

Work on C=CC(=O)Nc1cc2c(Nc3ccc(F)c(Br)c3)ncnc2cn1 yielded a pIC50 [1] of 8.96, a T/C [13] of 13% and a T/C [4] of 19%. For the same molecule, the T-C [7] was 51.1 days and 18.2 days, the Weight change [29] was “Weight gain” and the Weight change [15] was -1.8 g. For the same molecule, the pIC50 [12] was 8.68 and the pIC50 [2] was 9.14.

In the case of C=CC(=O)Nc1ccc2ncnc(Nc3cccc(C)c3)c2c1, the pIC50 [1] was 7.66, the T-C [30] was 32.3 days and the T-C [31] was 10.5 days. For the same molecule, the T/C [18] was 15%, the T/C [32] was 24% and the T-C [33] was 28.2 days. The T-C [34] was 11.9 days, the Weight change [35] was -0.1 g and the Weight change [36] was -2.2 g. It also gave a T/C [37] of 11%, a Weight change [21] of 0 g and a Weight change [38] of -1.3 g. It also gave a T/C [39] of 3%.
